Assay results reported in ChEMBL document CHEMBL1147401, “Bruceanols D, E, and F three new cytotoxic quassinoids from Brucea antidysenterica” (1993).
In brackets after ≈: the same amount, converted by molar mass.

How the values were obtained:
Type in all cases: functional
Details in all cases: read-out: ED50 (the source's name)
KB = experiment: Cytotoxicity against human KB cells
Procedure, shortened: (§1)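 In vitro cytotoxicity assay run by published protocols. Cell panel: human malignant melanoma ([…]), lung carcinoma (A-549), ileocecal adenocarcinoma (HCT-8), nasopharyngeal epidermoid carcinoma (KB), medulloblastoma (TE-671), and murine lymphocytic leukemia (P-388).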

A549 = experiment: Cytotoxicity against human A549 cells; procedure, shortened: as §1
HCT-8 = experiment: Cytotoxicity against human HCT8 cells; procedure, shortened: as §1
P388 = experiment: Cytotoxicity against mouse P388 cells; procedure, shortened: as §1
TE-671 = experiment: Cytotoxicity against human TE671 cells; procedure, shortened: as §1
RPMI-7951 = experiment: Cytotoxicity against human RPMI7951 cells; procedure, shortened: as §1

Compound | EC50 (KB) | EC50 (A549) | EC50 (HCT-8) | EC50 (P388) | EC50 (TE-671) | EC50 (RPMI-7951)
COC(=O)[C@]12OC[C@]34[C@H]([C@@H](O)[C@@H]1O)[C@@]1(C)[C@H](O)C(=O)C=C(C)[C@@H]1C[C@H]3OC(=O)[C@H](OC(=O)/C=C(\C)C(C)C)[C@@H]24 [BRUCEANOL D] | 0.08 µg/mL (≈ 0.146 µM) | 0.55 µg/mL (≈ 1 µM) | 0.09 µg/mL (≈ 0.164 µM) | 0.09 µg/mL (≈ 0.164 µM) | 0.08 µg/mL (≈ 0.146 µM) | 0.09 µg/mL (≈ 0.164 µM)
COC(=O)[C@]12OC[C@]34[C@H]([C@@H](O)[C@@H]1O)[C@@]1(C)[C@H](O)C(=O)C[C@@H](C)[C@@H]1C[C@H]3OC(=O)[C@H](OC(=O)/C=C(\C)C(C)C)[C@@H]24 [BRUCEANOL E] | 0.55 µg/mL (≈ 0.999 µM) | 3.75 µg/mL (≈ 6.81 µM) | 0.37 µg/mL (≈ 0.672 µM) | 0.57 µg/mL (≈ 1.04 µM) | 0.12 µg/mL (≈ 0.218 µM) | 0.11 µg/mL (≈ 0.2 µM)
COC(=O)[C@]12OC[C@]34[C@H]([C@@H](O)[C@@H]1O)[C@@]1(C)C(=O)C(O)=C[C@@H](C)[C@@H]1C[C@H]3OC(=O)[C@H](OC(=O)/C=C(\C)C(C)C)[C@@H]24 [BRUCEANOL F] | 0.43 µg/mL (≈ 0.784 µM) | 0.55 µg/mL (≈ 1 µM) | 0.13 µg/mL (≈ 0.237 µM) | 0.36 µg/mL (≈ 0.656 µM) | 0.09 µg/mL (≈ 0.164 µM) | 0.09 µg/mL (≈ 0.164 µM)
